Test results: PMC8165011 (European journal of medicinal chemistry, 2021)
Converted amounts (≈) assume the structure as drawn.

Tests used:
[1] = tested on: E. faecalis clinical isolates (VRE); experiment: MIC against clinical isolates of E. faecalis; format: cell-based
[2] = tested on: E. faecium clinical isolates (VRE); experiment: MIC against clinical isolates of E. faecium; format: cell-based
[3] = tested on: S. aureus clinical isolates (MSSA, MRSA); experiment: MIC against clinical isolates of S. aureus; format: cell-based; details: Staphylococcus aureus
[4] = tested on: E. faecalis ATCC 29212 preformed biofilm; experiment: Biofilm destruction assay; format: cell-based; details: 2xMIC
[5] = tested on: S. aureus and E. faecalis biofilms; experiment: Biofilm inhibition and destruction at 4x and 8xMIC; format: cell-based; details: 4x and 8xMIC (data not shown)
[6] = tested on: S. aureus UAMS-1 catheter-associated biofilm; experiment: In vitro model of catheter-associated biofilm; format: cell-based; details: after 2 days of exposure, 20xMIC (40 μg/ml), per catheter
[7] = tested on: S. aureus ATCC 700699 (MRSA) stationary phase persister cells; experiment: Persister cell killing assay; format: cell-based; details: for log reduction of persister cells: within 4 h
[8] = tested on: S. aureus ATCC 700699 (MRSA); experiment: Multistep; format: cell-based; details: sub-lethal exposure, 21 passages
[9] = tested on: E. faecalis ATCC 29212; experiment: Multistep; format: cell-based; details: for increase in resistance (in words): through the 14th passage
[10] = tested on: S. aureus ATCC 700699; experiment: Time kill assay; format: cell-based; details: 4xMIC
In short: (§1)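 Log-phase culture diluted to ~5 × 10^6 CFU/ml in warm CAMHB and exposed to test compound at 4xMIC at 35 °C. Samples taken every 2 h, diluted 10-fold down to 10^-5, and viable counts done by 6×6 drop plating after 18–24 h at 35 °C. Each assay run in triplicate.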

[11] = tested on: S. aureus ATCC 33591; experiment: Time kill assay; format: cell-based; details: 4xMIC
In short: as §1

[12] = tested on: methicillin-sensitive clinical isolate of S. aureus UAMS-1; details: breakpoint MIC used for comparison; ref not given; cited from earlier work
[13] = tested on: tested Gram-positive strains; experiment: MIC assay, summary over the tested Gram-positive strains; format: cell-based; details: tested Gram-positive strains
In short: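 CLSI standard broth microdilution. Test compound started at 50 µg/ml and serially diluted 2-fold. Run in triplicate.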

[14] = tested on: human embryonic kidney (HEK293) cells; experiment: Cytotoxicity against HEK293 cell line; format: cell-based; details: HEK293 IC50 / MIC for S. aureus ATCC 25923 and ATCC 700699; as high as
In short: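 HEK293 cells kept in EMEM with 10% FBS at 37 °C, 5% CO2. Seeded at 4000 cells/well and treated 24 h with a concentration range of test compound in DMSO. Resazurin (0.15 mg/ml solution as added) incubated 4 h more; fluorescence read at ex 560/em 590 nm. IC50 obtained by curve fitting; selectivity factor computed as IC50/MIC.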

[15] = tested on: S. aureus ATCC 25923 preformed biofilm; experiment: Biofilm destruction assay; format: cell-based; details: 2xMIC
[16] = tested on: S. aureus ATCC 25923 (MSSA); experiment: Multistep; format: cell-based; details: sub-lethal exposure, 21 passages
[17] = tested on: DNA synthesis in S. aureus ATCC 29213; experiment: Macromolecular synthesis inhibition: DNA synthesis; format: cell-based; details: 0.25xMIC
[18] = tested on: lipid synthesis in S. aureus ATCC 29213; experiment: Macromolecular synthesis inhibition: lipid synthesis; format: cell-based; details: MIC
[19] = tested on: S. aureus ATCC 25923 biofilm; experiment: Biofilm inhibition assay; format: cell-based; details: 2xMIC
In short: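 After 24 h at 35 °C: PBS washes, drying at 60 °C for 15 min, 0.1% (w/v) crystal violet for 15 min, solubilisation in 33% acetic acid, OD 620 nm. Controls: broth only, and bacteria with DMSO.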

SMILES: CN[C@H](CC(C)C)C(=O)N[C@H]1C(=O)N[C@@H](CC(N)=O)C(=O)N[C@H]2C(=O)N[C@H]3C(=O)N[C@H](C(=O)N[C@H](C(=O)O)c4cc(O)cc(O)c4-c4cc3ccc4O)[C@H](O)c3ccc(c(Cl)c3)Oc3cc2cc(c3O[C@@H]2O[C@H](CO)[C@@H](O)[C@H](O)[C@H]2O[C@H]2C[C@](C)(N)[C@H](O)[C@H](C)O2)Oc2ccc(cc2Cl)[C@H]1O [vancomycin, Vancomycin]
- MIC ([1]; E. faecalis 1091563, VRE): >32 µg/mL
- MIC ([1]; E. faecalis 1091720, VRE): >32 µg/mL
- MIC ([1]; E. faecalis 1094112, VRE): >32 µg/mL
- MIC ([1]; E. faecalis 1100440, VRE): >32 µg/mL
- MIC ([1]; Enterococcus faecalis, VRE): > 32 µg/mL
- MIC ([2]; E. faecium 1088168, VRE): >32 µg/mL
- MIC ([2]; E. faecium 1088925, VRE): >32 µg/mL
- MIC ([2]; E. faecium 1089544, VRE): >32 µg/mL
- MIC ([2]; E. faecium 1091282, VRE): >32 µg/mL
- MIC ([2]; Enterococcus faecium, VRE): > 32 µg/mL
- MIC ([3]; ATCC29213|MRSA|MSSA, S. aureus ATCC 29213, MSSA): 1 µg/mL (≈ 0.69 µM)
- MIC ([3]; MRSA|MSSA, S. aureus 1088060, MSSA): 0.5 µg/mL (≈ 0.345 µM)
- MIC ([3]; MRSA|MSSA, S. aureus 1088064, MRSA): 0.5 µg/mL (≈ 0.345 µM)
- MIC ([3]; MRSA|MSSA, S. aureus 1088105, MSSA): 1 µg/mL (≈ 0.69 µM)
- MIC ([3]; MRSA|MSSA, S. aureus 1088610, MRSA): 0.5 µg/mL (≈ 0.345 µM)
- MIC ([3]; MRSA|MSSA, S. aureus 1088626, MSSA): 0.5 µg/mL (≈ 0.345 µM)
- MIC ([3]; MRSA|MSSA, S. aureus 1088888, MRSA): 1 µg/mL (≈ 0.69 µM)
- MIC ([3]; MRSA|MSSA, S. aureus 1089106, MRSA): 1 µg/mL (≈ 0.69 µM)
- preformed biofilm destroyed [4]: around 70%
- biofilm inhibition and destruction [5]: > 95%
- average CFU counts [6]: 1.16 × 10^7 CFU
- effect on viability of MRSA persisters (in words) ([7]; 64xMIC): did not affect the viability
- passage at which MIC doubled [8]: 7 passage
- passage after which resistance increased ([9]; 14 passages): 7 passage
- time to decrease bacterial concentration below detectable limits [10]: 8 h
- time to decrease bacterial concentration below detectable limits [11]: 8 h
- breakpoint MIC [12]: ≥ 2 µg/mL

SMILES: O=C(O)c1ccc(-n2cc(CNc3cc(F)cc(C(F)(F)F)c3)c(-c3ccc(C(F)(F)F)cc3)n2)cc1 [Compound 59, 4-[4-[[3-fluoro-5-(trifluoromethyl)anilino]methyl]-3-[4-(trifluoromethyl)phenyl]pyrazol-1-yl]benzoic acid]
- antimicrobial activity (in words) [13]: most potent compound
- Selectivity factor (IC50/MIC values) [14]: ≤ 13
- preformed biofilm eliminated [15]: around 70%
- biofilm inhibition and destruction [5]: > 95%
- average CFU counts [6]: 4.74 × 10^5 CFU
- log reduction of persister cells ([7]; 2xMIC): ~ 1 log
- log reduction of persister cells ([7]; 8xMIC): ~ 3 log
- passage at which MIC doubled [16]: 8 passage
- increase in resistance (in words) [9]: no increase in resistance
- time to eliminate more than 3 log values [10]: ≤ 4 h
- log values of bacteria eliminated ([10]; within 4 h of treatment): more than 3 log
- time to eliminate more than 3 log values [11]: ≤ 4 h
- log values of bacteria eliminated ([11]; within 4 h of treatment): more than 3 log
- inhibition of DNA synthesis [17]: approximately 44%
- inhibition of lipid synthesis [18]: 56.2%

SMILES: O=C(O)c1ccc(-n2cc(CNc3cc(Cl)c(F)c(Cl)c3)c(-c3ccc(C(F)(F)F)cc3)n2)cc1 [Compound 74, 4-[4-[(3,5-dichloro-4-fluoro-anilino)methyl]-3-[4-(trifluoromethyl)phenyl]pyrazol-1-yl]benzoic acid]
- Selectivity factor (IC50/MIC values) [14]: ≤ 33
- biofilm formation inhibited [19]: greater than 85%
- log reduction of persister cells ([7]; 2xMIC): ~ 1 log
- log reduction of persister cells ([7]; 4xMIC): ~ 1 log
- log reduction of persister cells ([7]; 8xMIC): ~ 1 log
- increase in resistance (in words) [9]: no increase in resistance
- time to eliminate more than 3 log values [10]: ≤ 6 h
- time to eliminate more than 3 log values [11]: ≤ 4 h
